Published values from different studies.
Each line is one published result; the experiments were not run side by side.
Target: Tyrosine-protein kinase receptor TYRO3 (TYRO3, Homo sapiens, UniProt Q06418)
Sequence (Q06418 41-890, as in one of the studies): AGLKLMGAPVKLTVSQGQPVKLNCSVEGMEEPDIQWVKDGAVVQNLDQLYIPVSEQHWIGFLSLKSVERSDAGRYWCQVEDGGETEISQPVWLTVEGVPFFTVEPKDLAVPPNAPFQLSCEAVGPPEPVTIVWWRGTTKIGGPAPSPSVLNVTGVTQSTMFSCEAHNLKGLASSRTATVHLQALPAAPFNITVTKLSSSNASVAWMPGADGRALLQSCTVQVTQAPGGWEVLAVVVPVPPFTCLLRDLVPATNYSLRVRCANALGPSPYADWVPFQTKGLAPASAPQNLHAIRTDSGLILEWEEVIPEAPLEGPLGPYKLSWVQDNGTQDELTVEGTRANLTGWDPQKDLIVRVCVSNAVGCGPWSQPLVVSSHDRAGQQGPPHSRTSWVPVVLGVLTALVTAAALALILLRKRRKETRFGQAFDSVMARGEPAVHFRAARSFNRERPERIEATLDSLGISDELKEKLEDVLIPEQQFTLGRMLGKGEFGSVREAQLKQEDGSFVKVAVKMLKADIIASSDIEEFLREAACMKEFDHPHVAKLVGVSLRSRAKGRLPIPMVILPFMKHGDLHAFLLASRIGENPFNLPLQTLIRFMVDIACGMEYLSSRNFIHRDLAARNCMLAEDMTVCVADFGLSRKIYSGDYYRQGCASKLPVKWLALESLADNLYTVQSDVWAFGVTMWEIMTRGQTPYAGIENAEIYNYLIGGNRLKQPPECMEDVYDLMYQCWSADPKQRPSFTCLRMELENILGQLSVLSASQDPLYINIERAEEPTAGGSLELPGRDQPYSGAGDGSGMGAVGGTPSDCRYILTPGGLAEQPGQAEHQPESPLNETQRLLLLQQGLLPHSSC

CN(CCCC(F)(F)F)c1nccc(-c2cnn3ncccc23)n1 gave a remaining binding of 93% (binding; 1 µM).
With O=C(c1ccc(Nc2ncc(Cl)c(-c3cc4ccccc4s3)n2)cc1)N1CCC(N2CCCC2)CC1 the remaining binding was 44% (binding; competition with immobilised ligand; 1 µM).
For C[C@H](c1ccc(F)cc1)N(Cc1cccc(C(=O)O)c1)C(=O)c1cnc2ccccc2c1, the remaining binding was 100% (cell-free assay; competition with immobilised ligand; 1 µM).
CCN1CCN(Cc2ccc(C(=O)Nc3ccc(C)c(Oc4ccc5c(c4)CC(=O)N5)c3)cc2C(F)(F)F)CC1 has a remaining binding of 100% (binding; competition with immobilised ligand; 1 µM).
With Nc1c(C(=O)NCc2ccc(C(=O)NCCCC3CCCCC3)cc2)cnn1-c1ccccc1 the remaining binding was 100% (cell-free assay; competition with immobilised ligand; 0.1 µM).
CN(C)c1ncc(F)c(-c2cnn3ncccc23)n1 has a remaining binding of 75% (binding; 1 µM).
With Cn1nc(C(=O)NCc2ccc(C(=O)O)cc2)cc1-c1ccc2[nH]ccc2c1 the remaining binding was 100% (cell-free assay; competition with immobilised ligand; 0.1 µM).
For COc1cnc(Nc2cccc(S(N)(=O)=O)c2)nc1N1CCN(c2ccccc2)CC1, the remaining binding was 72% (binding; competition with immobilised ligand; 1 µM).
CN(C)c1nccc(-c2cnc3ncccn23)n1 has a remaining binding of 100% (binding; 1 µM).
CNC(=O)[C@@H]1CC[C@@H](n2c(-c3ccc4cnccc4c3)nc3ccc(C(=O)NCc4cccc(C(N)=O)c4)cc32)C1 has a remaining binding of 100% (binding; competition with immobilised ligand; 1 µM).
With C[C@@H](c1ccc(-n2cnc3c(N)ncnc32)cc1)N1CCc2nn(C)c(Cc3ccccc3)c2C1=O the remaining binding was 100% (binding; competition with immobilised ligand; 0.1 µM).
C[C@@H]1CCN(c2nccc(-c3cnn4ncccc34)n2)C1 gave a remaining binding of 100% (binding; 1 µM).
With CS(=O)(=O)NCC[C@H](NC(=O)c1cncc2c1cnn2-c1ccc(F)cc1)c1ccnc(S(C)(=O)=O)c1 the remaining binding was 94% (cell-free assay; competition with immobilised ligand; 1 µM).
For COc1ccnn2ncc(-c3ccnc(N(C)C)n3)c12, the remaining binding was 100% (binding; 1 µM).
With NS(=O)(=O)c1cc(NC(=O)C2(c3ccccc3Cl)CC2)ccc1Oc1cccc(Cl)c1 the remaining binding was 100% (cell-free assay; competition with immobilised ligand; 1 µM).
The remaining binding of O=C(NCC1CCOCC1)c1n[nH]cc1NC(=O)c1c(F)cccc1F is reported as 99% (binding; competition with immobilised ligand; 1 µM).
For O=C(NCCCN1CCOCC1)c1ccc(Nc2nccc(-c3cc4ccccc4s3)n2)cc1, the remaining binding was 90% (binding; competition with immobilised ligand; 1 µM).
The remaining binding of c1cnn2ncc(-c3ccnc(N4CCC45COC5)n3)c2c1 is reported as 73% (binding; 1 µM).
Cc1c(NC(=O)c2cc(C(N)=O)nc3cc(F)ccc23)c(C(F)(F)F)nn1Cc1ccc(C#N)cc1 gave a remaining binding of 81% (cell-free assay; competition with immobilised ligand; 1 µM).
The remaining binding of N[C@@H]1CCN(c2nccc(-c3cnn4ncccc34)n2)C1 is reported as 100% (binding; 1 µM).
CCC(=N\O)/C(C)=C/c1ccc(F)cc1 has a remaining binding of 100% (cell-free assay; competition with immobilised ligand; 1 µM).
Cc1cnc(Nc2ccc(C(=O)N3CCC(N4CCCC4)CC3)cc2)nc1-c1cc2ccccc2s1 has a remaining binding of 58% (binding; competition with immobilised ligand; 1 µM).
